Source: PubChem BioAssay (several laboratories)
TAAR1 ag – agonists of human TAAR1; Q96RJ0; CHO RD-HGA16 TAAR1, Fluo-8 calcium fluorescence; vehicle wells 0%, saturating PEA agonist 100%; activation, % at 3 µM; 360,000 tested, 0.99% active;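 active = activation above the mean activation of all test compounds in the run plus 3 SD, cut at about 38% in these data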
Target sequence (Q96RJ0 whole entry, looked up): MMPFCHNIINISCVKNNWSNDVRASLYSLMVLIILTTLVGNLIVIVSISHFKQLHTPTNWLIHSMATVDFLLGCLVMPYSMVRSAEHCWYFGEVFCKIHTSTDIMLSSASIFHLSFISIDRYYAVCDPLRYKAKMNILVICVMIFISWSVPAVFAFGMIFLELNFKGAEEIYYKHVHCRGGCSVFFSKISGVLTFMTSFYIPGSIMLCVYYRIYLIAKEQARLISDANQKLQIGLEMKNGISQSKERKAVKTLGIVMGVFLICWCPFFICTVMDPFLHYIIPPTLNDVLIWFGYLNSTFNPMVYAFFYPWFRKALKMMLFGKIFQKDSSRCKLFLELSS
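Test system: RD-HGA16 (CHO) cells co-expressing Gα16 and hTAAR1 | Doses: Single dose, 3 µM | Schedule: 17-24 h seeding, 75 min 37 °C dye, 30 min RT | Evaluation: % activation from peak over basal fluorescence ratio, DMSO-to-PEA scaled | Technique: Kinetic Fluo-8 calcium fluorescence | Benchmarks: Low control DMSO, high control PEA (EC100)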
NTR1 ag – activates human neurotensin receptor 1 | P30989 | NTR1-U2OS beta-arrestin-GFP spot imaging, agonist mode | activation, % at 20 µM | 330,000 tested, 0.17% active | AID 493036;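 active = activation at or above 40% of the spot to cytoplasm intensity ratio, with at least 20 cells analyzed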;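 also: 0% = DMSO without peptide and 100% = 100 nM NTR1 peptide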
OX1R antag-1 – human HCRTR1 antagonism | AID 434989 | inhibition, % at 5 µM | O43613 | CHO/OX1R cells, Fluo-8 calcium fluorescence, orexin A | 330,000 tested, 0.43% active;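 active = inhibition above its plate's threshold, mean inhibition of all tested compounds on the plate plus 3 SD, cut at about 37% in these data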;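 also: 0% = orexin A challenge wells and 100% = SB-334867-A antagonist wells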
TAAR1 antag – human TAAR1 antagonism; CHO RD-HGA16 TAAR1, Fluo-8 calcium fluorescence, antagonist; 360,000 tested, 1.5% active; Q96RJ0; AID 624466; inhibition, % at 3 µM;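 active = inhibition above a per-plate cutoff, the mean inhibition of test compounds on that plate plus 3 SD, cut at about 49% in these data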;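 also: 0% = DMSO plus EC80 beta-PEA response and 100% = DMSO alone without agonist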
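Test system: RD-HGA16 CHO cells with stable hTAAR1 and Gα16 / Probe or stimulus: EC80 β-phenethylamine stimulus / Times: seeding 17-24 h prior, 75-min 37 °C, 30-min RT dye loading / Detection: Fluo-8 calcium-sensitive fluorescence / Read-out basis: % inhibition scaled between DMSO and EC80 PEA controls / Repeats: singlicate, one well per test compound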
OX1R antag-2 – blocks the human orexin 1 receptor. O43613. OX1R-expressing cells, FRET antagonist read-out. inhibition, % at 6.6 µM. 330,000 tested, 1.8% active; in the data active = inhibition mostly above about 38%, no sharp cut-off; inactive = mostly below about 40%;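 also: 0% = agonist challenge alone and 100% = reference antagonist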
CHO parental Ca – signal in parental CHO cells, OX1R antagonist counter-screen; 330,000 tested, 0.63% active; inhibition, % at 5.6 µM; parental CHO-K1, ATP-induced calcium, Fluo-8 fluorescence;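 active = inhibition above that plate's mean sample inhibition plus 3 SD, cut at about 26% in these data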;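 also: 0% = ATP-challenged DMSO wells and 100% = DMSO wells without ATP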
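Material – parental CHO cells · Reagent – ATP stimulus · Compound – single nominal dose of 5.6 µM per compound · Detection – Fluo-8 fluorescence · Read-out basis – percent inhibition of calcium signal · Controls – ATP-challenged DMSO wells low, unchallenged DMSO wells high · Repeats – no replicates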
TAAR1 nonsel count – nonselective antagonism, TAAR1 counter-screen | 2,400 tested, 77% active | shares compounds with TAAR1 antag | inhibition, % at 3 µM | counterscreen cell line, calcium fluorescence, antagonist mode | AID 651780; in the data active = inhibition above about 22%;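 also: CHO-Ga16 host cells stimulated with ATP at an EC80 level; 0% = agonist EC80 plus vehicle and 100% = vehicle without agonist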
TAAR1 ant conf – human TAAR1 antagonism, confirmed; shares compounds with TAAR1 antag; TAAR1-expressing cells, fluorescence antagonist read-out; inhibition, % at 3 µM; 2,400 tested, 40% active; in the data active = inhibition above about 49%;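 also: CHO-Ga16 host cells challenged with agonist PEA near its EC80; 0% = agonist at EC80 plus vehicle and 100% = vehicle with no agonist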
Ga16 nonsel ag – counter-screen for TAAR1 antagonists: nonselective Ga16 agonists | AID 651953 | shares compounds with TAAR1 antag | Ga16-expressing cells, calcium fluorescence, agonist counterscreen | activation, % at 3 µM | 2,400 tested, 18% active; in the data active = activation above about 12%;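 also: 0% = vehicle wells and 100% = saturating stimulus response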
TAAR1 ag count – activates human TAAR1 in antagonist counter-screen. shares compounds with TAAR1 antag. hTAAR1 cell line, fluorescence activation, agonist mode. activation, % at 3 µM. 2,400 tested, 2% active. AID 651955; in the data active = activation above about 37%;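 also: CHO cells stably expressing TAAR1 with calcium dye readout; 0% = DMSO vehicle and 100% = full agonist response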
An asterisk follows results filed as active; / = no result shown. Most compounds without a hit are left out; they make up all but 4% or so of the library.

SMILES | TAAR1 ag | NTR1 ag | OX1R antag-1 | TAAR1 antag | OX1R antag-2 | CHO parental Ca | TAAR1 nonsel count | TAAR1 ant conf | Ga16 nonsel ag | TAAR1 ag count
O=C1N[C@@H](c2ccccc2)COC(=O)[C@@H](Cc2ccc(F)cc2)C/C=C\C[C@H]1CC(=O)N(CCO)Cc1ccccc1 | 31.1 | 9.7 | 16.3 | 58.8* | 8.8 | -21.3 | 36.5* | 57.7* | 13.6* | 12.7
COc1ccc(-c2nc3ccc(C)cn3c2NCc2ccc3c(c2)OCO3)cc1 | 5.9 | 4.0 | -42.9 | 31.9 | 26.6 | -21.0 | / | / | / | /
COc1ccc(-c2c(C#N)c(N)nc(Sc3ccc(Cl)cc3)c2C#N)cc1 | 1.3 | 5.9 | -6.0 | 8.0 | 7.5 | -5.1 | / | / | / | /
CNC(=O)C(C)c1ncc(C(F)(F)F)cc1Cl (stereo unspecified) | -2.6 | 1.8 | -26.1 | 98.2* | 16.7 | -13.0 | 2.4 | -5.2 | -0.7 | -1.8
O=C(N[C@@H]1CCC(=O)N(CC[C@H](Sc2ccccc2)c2ccccc2)CC1)OCc1ccccc1 | 1.8 | 0.8 | -29.0 | 30.1 | 11.2 | -7.6 | / | / | / | /
Cc1cc(C(=O)COC(=O)c2nccnc2N)c(C)n1C | -3.1 | 0.6 | -19.4 | 105.4* | 70.4 | -9.7 | 10.8 | 6.6 | -1.1 | -1.9
C[n+]1nc(Nc2ccccc2)sc1-c1ccc(O)cc1 | 0.8 | -4.3 | -26.4 | 5.6 | 18.6 | -4.9 | / | / | / | /
CCOc1ccccc1NC(=O)c1cc(-c2ccncc2)nc2c(Cl)cccc12 | 3.4 | / | / | 70.5* | / | / | 10.9 | 47.2 | 5.9 | 12.0
CCCNC(=O)C(Cc1ccc(I)cc1)NC(=O)C1CC1 (stereo unspecified) | 11.9 | -2.3 | -23.1 | -3.3 | 6.5 | -22.2 | / | / | / | /
C[C@H](NC(=O)c1nc[nH]c1C(=O)NCCCCCNC(=O)OC(C)(C)C)C(=O)OC(C)(C)C | 18.2 | 1.6 | -21.7 | 60.9* | 34.3 | -3.8 | 31.0* | 44.9 | 8.8 | 5.3
CCCN(C(=O)CCc1cn(CCC)c2ccccc12)c1ccc(Oc2cccnc2)cc1 | 0.4 | / | / | 43.5 | / | / | / | / | / | /
CC1CN(c2nc3ccccn3c(=O)c2C=O)CC(C)O1 (stereo unspecified) | 2.4 | 0.2 | -12.9 | -0.6 | 29.7 | -4.3 | / | / | / | /
COc1ccc(C(=O)NCCc2ccc(F)cc2)cc1OC | 1.8 | 1.8 | -11.6 | -14.9 | 31.1 | -9.3 | / | / | / | /
O=C(NCc1ccccc1)[C@H]1CCCN1C(=O)[C@H]1CCCN1C(=O)c1cccc2ccccc12 | 0.5 | / | / | 1.6 | / | / | / | / | / | /
COc1ccc(-c2nc3cccc(C)n3c2NCC2CCCO2)cc1O (stereo unspecified) | 15.2 | 0.0 | -16.7 | 65.1* | 28.6 | 2.3 | 26.7* | 47.7 | 8.1 | 8.0
Cc1ccc(CNC(=O)CSc2ncc(C(=O)Nc3ccccc3)c(=O)n2C)cc1 | 1.3 | 22.9 | -22.0 | 2.2 | 14.7 | -2.7 | / | / | / | /
CCC1CCCCN1C(=S)NN=C(C)c1ccccn1 (stereo unspecified) | 3.2 | / | / | -35.8 | / | / | / | / | / | /
Cc1cc(O)cc(C)c1NS(=O)(=O)c1ccc2ccccc2c1 | 10.1 | 2.7 | -22.9 | 12.6 | 5.5 | -9.7 | / | / | / | /
CC(CNC(=O)[C@@H](Cc1ccccc1)NC(=O)[C@H]1O[C@@H](n2ccc(=O)[nH]c2=O)[C@H](O)[C@@H]1O)c1ccccc1 (stereo partly specified) | 1.0 | / | / | 5.4 | / | / | / | / | / | /
COc1ccc(CNC(=O)COc2ccc(S(=O)(=O)N3CCCCC3)cc2Cl)cc1 | 10.0 | 0.2 | -11.9 | 73.0* | 25.7 | -10.5 | 26.2* | 44.7 | 10.4 | 12.7
